Reference: ChEMBL document CHEMBL1132360, “N-Substituted (2,3-dihydro-1,4-benzodioxin-2-yl)methylamine derivatives as D(2) antagonists/5-HT(1A) partial agonists with potential as atypical antipsychotic agents” (J Med Chem, 1999)

Columns and labels:
[1] = biological target: T1, 5-hydroxytryptamine receptor 1A (Rattus norvegicus, UniProt P19327); assay: Binding affinity towards 5-hydroxytryptamine 1A receptor from rat brain using [3H]-8-OH-DPAT as radioligand
T1 sequence (P19327 whole entry): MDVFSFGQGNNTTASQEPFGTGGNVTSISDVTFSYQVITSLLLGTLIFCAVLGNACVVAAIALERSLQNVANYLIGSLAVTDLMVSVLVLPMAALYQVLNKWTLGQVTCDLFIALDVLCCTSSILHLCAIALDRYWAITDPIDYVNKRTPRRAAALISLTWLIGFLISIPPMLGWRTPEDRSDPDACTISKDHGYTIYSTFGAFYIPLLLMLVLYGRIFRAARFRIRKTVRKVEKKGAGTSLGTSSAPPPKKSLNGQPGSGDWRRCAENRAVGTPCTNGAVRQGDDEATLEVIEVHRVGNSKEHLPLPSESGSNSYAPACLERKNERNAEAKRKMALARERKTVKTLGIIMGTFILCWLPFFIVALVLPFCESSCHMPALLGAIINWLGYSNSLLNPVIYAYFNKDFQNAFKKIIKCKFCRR

[2] = biological target: T2, Adrenergic receptor alpha-1 (Homo sapiens, UniProt P35348+P25100+P35368); assay: Binding affinity towards Alpha-1 adrenergic receptor in human cortex membranes; type: cell membranes
T2 sequence (P35348 whole entry): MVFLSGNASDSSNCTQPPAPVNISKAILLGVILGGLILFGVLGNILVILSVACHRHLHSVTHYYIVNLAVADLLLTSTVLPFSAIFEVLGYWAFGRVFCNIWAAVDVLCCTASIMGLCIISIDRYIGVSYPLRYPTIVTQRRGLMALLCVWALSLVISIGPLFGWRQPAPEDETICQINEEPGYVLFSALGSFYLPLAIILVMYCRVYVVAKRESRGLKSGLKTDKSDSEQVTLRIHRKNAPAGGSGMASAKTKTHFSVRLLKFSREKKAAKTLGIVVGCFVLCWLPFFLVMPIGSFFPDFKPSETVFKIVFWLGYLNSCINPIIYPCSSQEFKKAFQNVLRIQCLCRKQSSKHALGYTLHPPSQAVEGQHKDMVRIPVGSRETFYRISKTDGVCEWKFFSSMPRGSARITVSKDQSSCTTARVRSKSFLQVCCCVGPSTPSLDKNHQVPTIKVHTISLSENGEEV
T2 sequence (P25100 whole entry): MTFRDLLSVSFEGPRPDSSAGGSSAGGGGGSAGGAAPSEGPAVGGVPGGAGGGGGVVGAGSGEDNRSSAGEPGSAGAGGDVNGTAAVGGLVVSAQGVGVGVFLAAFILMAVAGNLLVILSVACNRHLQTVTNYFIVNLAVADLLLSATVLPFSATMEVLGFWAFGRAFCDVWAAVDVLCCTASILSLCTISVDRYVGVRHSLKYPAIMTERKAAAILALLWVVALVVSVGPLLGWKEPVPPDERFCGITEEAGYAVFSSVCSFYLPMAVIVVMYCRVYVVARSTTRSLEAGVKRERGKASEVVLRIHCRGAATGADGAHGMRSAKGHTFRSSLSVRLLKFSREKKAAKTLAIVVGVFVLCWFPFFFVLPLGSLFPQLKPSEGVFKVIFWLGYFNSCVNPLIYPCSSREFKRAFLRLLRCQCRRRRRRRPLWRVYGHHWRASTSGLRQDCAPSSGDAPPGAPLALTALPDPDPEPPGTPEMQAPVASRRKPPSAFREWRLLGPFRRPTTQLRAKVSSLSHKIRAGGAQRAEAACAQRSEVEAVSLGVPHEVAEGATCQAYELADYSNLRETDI
T2 sequence (P35368 whole entry): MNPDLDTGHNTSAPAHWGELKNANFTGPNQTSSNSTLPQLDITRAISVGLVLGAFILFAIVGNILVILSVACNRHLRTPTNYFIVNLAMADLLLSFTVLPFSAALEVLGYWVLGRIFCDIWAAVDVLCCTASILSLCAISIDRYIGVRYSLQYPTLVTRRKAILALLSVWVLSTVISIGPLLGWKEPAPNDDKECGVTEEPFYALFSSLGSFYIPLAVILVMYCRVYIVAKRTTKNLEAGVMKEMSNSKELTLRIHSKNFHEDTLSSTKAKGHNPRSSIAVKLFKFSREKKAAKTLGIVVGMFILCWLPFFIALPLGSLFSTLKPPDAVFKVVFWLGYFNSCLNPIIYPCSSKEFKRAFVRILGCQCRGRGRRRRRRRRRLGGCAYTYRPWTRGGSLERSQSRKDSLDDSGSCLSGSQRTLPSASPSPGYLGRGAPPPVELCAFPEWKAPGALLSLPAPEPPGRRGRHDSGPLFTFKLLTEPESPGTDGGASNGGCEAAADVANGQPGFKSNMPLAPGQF

[3] = test system: Mus musculus; assay: Antagonistic activity against apomorphine induced climbing in the mouse after po administration; type: functional
In short: (§1)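 Male CD1 mice (20–25 g), groups of 10, dosed po with compound or vehicle ([…]) at set times before apomorphine 0.88 mg/kg sc. Each mouse placed in an inverted open-ended wire cage; climbing scored 0–2 at 10 and 20 min after apomorphine.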

[4] = test system: Rattus norvegicus; assay: The compound was tested in vivo for induction of catalepsy in rat after ip administration; type: functional
In short: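 Male rats (130–190 g), groups of five, injected ip with compound solution (1 mL/kg). Catalepsy assessed at three times by placing each paw on a 45 mm rubber bung; a paw held 15 s scores 1 (group maximum 20 = 100%). ED50 from percent catalepsy at the final reading, by adapted Litchfield–Wilcoxon.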

[5] = test system: Mus musculus; assay: The compound was tested for antagonistic activity against apomorphine induced climbing in the mouse after po administration; type: functional; in short: as §1
[6] = biological target: T3, 5-hydroxytryptamine receptor 1A (Rattus norvegicus) (UniProt P19327); assay: The compound was tested binding affinity against 5-hydroxytryptamine 1A receptor from rat brain using [3H]8-OH-DPAT as radioligand at 10e-6 M.
T3 sequence (whole entry): T1 sequence (P19327 whole entry)
In short: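 Adult male CD rat hippocampal membranes (endogenous 5-HT removed by 37 °C, 10 min incubation) in 50 mM Tris-HCl pH 7.7 plus CaCl2, ascorbate, pargyline; incubated with 2 nM [3H]8-OH-DPAT and test compound at 10⁻⁶ M, 30 min, 25 °C; 10 μM 5-HT defines nonspecific binding. Specific binding with and without compound gives percent displacement.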

[7] = biological target: Adrenergic receptor alpha-1 (Homo sapiens) (UniProt P35348+P25100+P35368); assay: Compound was tested for binding affinity towards Alpha-1 adrenergic receptor in human cortex membranes; type: cell membranes; conditions: concentration not given here
In short: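 Postmortem human cortex membranes (stored −80 °C, final in 50 mM Tris-HCl pH 7.6) incubated with [3H]prazosin 0.1 nM and compound at 10⁻⁶ M or 10 concentrations, 30 min at 30 °C; phentolamine 5 μM defines nonspecific binding. Bound ligand by filtration and scintillation counting; Ki from IC50 by Cheng–Prusoff, ±SEM; percentages are displacement at 10⁻⁶ M.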

[8] = test system: Mus musculus; assay: Percent reduction in apomorphine induced climbing in mouse at 50 mg/Kg of compound given perorally; type: functional
In short: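 Male CD1 mice (20–25 g), groups of 10, given compound po (vehicle 0.1 mL/kg) at 50 mg/kg before apomorphine 0.88 mg/kg sc. Climbing in inverted open-ended wire cages scored 0–2 at 10 and 20 min after apomorphine; percent reduction in climbing at that dose reported.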

[9] = test system: Mus musculus; assay: The compound was tested for antagonistic activity against apomorphine induced climbing in the mouse, percentages are for reduction in climbing after peroral administration; type: functional; conditions: po
In short: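 Groups of 10 male CD1 mice (20–25 g) dosed po with test compound or vehicle at set times before apomorphine 0.88 mg/kg sc. Mice were placed singly in inverted wire cages and climbing was scored 0–2 at 10 and 20 min after apomorphine. Percent reduction in climbing is given at the stated dose.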

SMILES	Ki [1]	Ki [2]	ED50 [3]	ED50 [4]	also measured
COc1ccccc1N1CCC(CNCC2COc3cccc(F)c3O2)CC1 (centres undefined)	16 nM	12 nM	4 mg/kg	23 mg/kg	–
COc1ccccc1NCC1CCN(CC2COc3ccccc3O2)CC1 (centres undefined)	20 nM	20 nM	62 mg/kg	–	–
COc1cccc2c1OC(CNCC1CCN(c3ncccn3)CC1)CO2 (centres undefined)	0.6 nM	2.3 nM	2.4 mg/kg	–	–
COc1cccc(N2CCC(CNCC3COc4ccccc4O3)CC2)c1 (centres undefined)	–	–	–	–	Reduction [5]: 45%
COc1cccc2c1OCC(CNCC1CCN(c3ncccn3)CC1)O2 (centres undefined)	128 nM	234 nM	–	–	–
CN(CC1CCN(c2ncccn2)CC1)CC1COc2ccccc2O1 (centres undefined)	–	348 nM	–	–	inhibition [6]: 85%
c1ccc(N2CCC(CNCC3COc4ccccc4O3)CC2)nc1 (stereo in doubt; 13) [listing 1 of 2 here]	–	–	–	–	inhibition [6]: 82%; inhibition [7]: 84%
c1ccc(N2CCC(CNCC3COc4ccccc4O3)CC2)nc1 (stereo in doubt; 13) [listing 2 of 2 here]	–	–	–	–	Reduction [8]: 55%
c1ccc(N2CCC(CNCC3COc4ccccc4O3)CC2)nc1 (stereo in doubt; 12) [listing 1 of 2 here]	–	–	–	–	inhibition [6]: 98%; inhibition [7]: 98%
c1ccc(N2CCC(CNCC3COc4ccccc4O3)CC2)nc1 (stereo in doubt; 12) [listing 2 of 2 here]	–	–	23 mg/kg	–	–
c1cnc(NCC2CCN(CC3COc4ccccc4O3)CC2)nc1 (stereo in doubt; 8)	21 nM	23 nM	–	–	–
c1cnc(NCC2CCN(CC3COc4ccccc4O3)CC2)nc1 (stereo in doubt; 9)	463 nM	208 nM	–	–	–
CN1CCN(C2=Nc3cc(Cl)ccc3Nc3ccccc32)CC1 [CLOZAPINE]	–	–	–	33.9 mg/kg	ED50 [9]: 9.5 mg/kg
CC1(CNCC2CCN(c3ncccn3)CC2)COc2ccccc2O1 (centres undefined)	195 nM	132 nM	–	–	–
O=C(CCCN1CCC(O)(c2ccc(Cl)cc2)CC1)c1ccc(F)cc1 [HALOPERIDOL]	–	–	–	0.44 mg/kg	ED50 [9]: 0.16 mg/kg
COc1ccccc1N1CCC(CNCC2COc3cccc(O)c3O2)CC1 (centres undefined)	–	> 500 nM	33 mg/kg	–	inhibition [6]: 94%
c1cnc(NCCCNCC2COc3ccccc3O2)nc1 (centres undefined)	3.1 nM	–	6 mg/kg	–	–
CC1Oc2ccccc2OC1CNCC1CCN(c2ncccn2)CC1 (centres undefined)	> 500 nM	> 500 nM	134 mg/kg	775 mg/kg	–
Cc1nc2n(c(=O)c1CCN1CCC(c3noc4cc(F)ccc34)CC1)CCCC2 [RISPERIDONE]	–	–	–	1.75 mg/kg	ED50 [9]: 0.3 mg/kg
Cc1cc2c(s1)Nc1ccccc1N=C2N1CCN(C)CC1 [OLANZAPINE]	–	–	4.87 mg/kg	6.07 mg/kg	–

Continued, in another order:

Ki [1]	Ki [2]	SMILES	ED50 [3]	ED50 [4]	also measured
3 nM	33 nM	c1ccc2c(c1)OCC(CNCC1CCN(c3cccc4c3OCC4)CC1)O2 (centres undefined)	18 mg/kg	107 mg/kg	–
37 nM	74 nM	COc1ccccc1N1CCC(CNC[C@@H]2COc3ccccc3O2)CC1	38 mg/kg	–	–
18 nM	38 nM	c1ccc2c(c1)OCC(CNCC1CCN(c3cccc4c3OCCO4)CC1)O2 (centres undefined)	32 mg/kg	> 200 mg/kg	–
8 nM	23 nM	COc1ccccc1N1CCC(CNC[C@H]2COc3ccccc3O2)CC1	7 mg/kg	50 mg/kg	–
17 nM	94 nM	Clc1ccccc1N1CCC(CNCC2COc3ccccc3O2)CC1 (centres undefined)	–	–	–
25 nM	117 nM	c1cnc(N2CCC(CNC[C@@H]3COc4ccccc4O3)CC2)nc1	–	–	Reduction [8]: 77%
29 nM	47 nM	c1ccc(N2CCC(CNCC3COc4ccccc4O3)CC2)cc1 (centres undefined)	39 mg/kg	–	–
2.7 nM	18 nM	c1cnc(N2CCC(CNC[C@H]3COc4ccccc4O3)CC2)nc1	9 mg/kg	44 mg/kg	–
15 nM	44 nM	COc1ccc(N2CCC(CNCC3COc4ccccc4O3)CC2)cc1 (centres undefined)	11 mg/kg	–	–
